# Assays:
# [1] = system: Staphylococcus aureus; test: Antibacterial activity against Staphylococcus aureus ATCC 6538 after 18 hrs; type: functional; details: ATCC 6538, 18 h
# How it was run: (§1)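 Broth microdilution in Nutrient Broth No. 2; stocks in ethanol diluted to 0.01–128 µg/ml (triclosan) or 0.25–256 µg/ml (glycosides). Overnight 37 °C NB2 cultures diluted 1 in 10^4 in saline and added to the dilutions. Incubation at 37 °C with agitation, OD read every 15 min; MIC is the lowest concentration preventing any OD rise after 18 h.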
# [2] = system: Escherichia coli; test: Antibacterial activity against Escherichia coli ATCC 11775 after 18 hrs; type: functional; how it was run: as §1
# [3] = system: Citrobacter freundii; test: Antibacterial activity against Citrobacter freundii 8090 after 18 hrs; type: functional; details: Citrobacter freundii, 8090, 18 h; how it was run: as §1
# [4] = system: Staphylococcus aureus; test: Antibacterial activity against Staphylococcus aureus ATCC 6538P after 18 hrs; type: functional; how it was run: as §1
# [5] = system: Klebsiella pneumoniae; test: Antibacterial activity against Klebsiella pneumoniae ATCC 10031 after 18 hrs; type: functional; details: ATCC 10031, 18 h; how it was run: as §1
# [6] = system: Escherichia coli; test: Antibacterial activity against Escherichia coli NCTC 13216 after 18 hrs; type: functional; details: NCTC 13216, 18 h; how it was run: as §1
# [7] = system: Staphylococcus haemolyticus; test: Antibacterial activity against Staphylococcus haemolyticus OCC 2223 after 18 hrs; type: functional; details: OCC 2223, 18 h
# How it was run: (§2)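 Broth microdilution in Nutrient Broth No. 2. Ethanol stocks were diluted in broth to 0.01–128 µg/ml for triclosan and 0.25–256 µg/ml for glycosides. Overnight 37°C NB2 cultures were diluted 1 in 10^4 in saline and added to the wells. Plates were incubated at 37°C with OD read every 15 min after agitation. MIC was the lowest concentration giving no OD increase at 18 h.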
# [8] = system: Enterococcus faecalis; test: Antibacterial activity against Enterococcus faecalis ATCC 29212 after 18 hrs; type: functional; details: ATCC 29212, 18 h; how it was run: as §1
# [9] = system: Proteus mirabilis; test: Antibacterial activity against Proteus mirabilis ATCC 12453 after 18 hrs; type: functional; details: ATCC 12453, 18 h; how it was run: as §1
# [10] = system: Escherichia coli; test: Antibacterial activity against Escherichia coli ATCC 35218 after 18 hrs; type: functional; details: ATCC 35218, 18 h; how it was run: as §1
# [11] = system: Escherichia coli; test: Antibacterial activity against Escherichia coli 700728 after 18 hrs; type: functional; details: Escherichia coli, 700728, 18 h; how it was run: as §1
# [12] = system: Staphylococcus aureus; test: Antibacterial activity against Staphylococcus aureus OCC 106 after 18 hrs; type: functional; details: OCC 106, 18 h; how it was run: as §1
# [13] = system: Staphylococcus aureus; test: Antibacterial activity against Staphylococcus aureus ATCC 25923 after 18 hrs; type: functional; details: ATCC 25923, 18 h; how it was run: as §1
# [14] = system: Streptococcus pneumoniae; test: Antibacterial activity against Streptococcus pneumoniae 6305 after 18 hrs; type: functional; details: Streptococcus pneumoniae, 6305, 18 h; how it was run: as §2
# [15] = Antibacterial activity against Salmonella enterica subspecies enterica serotype Poona NCTC 4840 after 18 hrs; type: functional, Salmonella enterica subsp. enterica serovar Poona; details: NCTC 4840, 18 h; how it was run: as §1
# [16] = system: Salmonella typhimurium; test: Antibacterial activity against Salmonella enterica subspecies enterica serotype typhimurium ATCC 14028 after 18 hrs; type: functional, Salmonella enterica subsp. enterica serovar Typhimurium; details: ATCC 14028, 18 h; how it was run: as §1
# [17] = system: Escherichia coli; test: Antibacterial activity against Escherichia coli ATCC 25922 after 18 hrs; type: functional; details: ATCC 25922, 18 h; how it was run: as §1
# [18] = system: Escherichia hermannii; test: Antibacterial activity against Escherichia hermannii 33650 after 18 hrs; type: functional; details: Atlantibacter hermannii, 33650, 18 h; how it was run: as §1
# [19] = system: Klebsiella aerogenes; test: Antibacterial activity against Enterobacter aerogenes ATCC 13048 after 18 hrs; type: functional; details: ATCC 13048, 18 h; how it was run: as §1
# [20] = system: Salmonella enterica subsp. enterica serovar Abony; test: Antibacterial activity against Salmonella enterica subspecies enterica serotype Abony NCTC 6017 after 18 hrs; type: functional; details: NCTC 6017, 18 h; how it was run: as §1
# [21] = system: Staphylococcus aureus; test: Antibacterial activity against Staphylococcus aureus NCTC 13758 after 18 hrs; type: functional; details: NCTC 13758, 18 h; how it was run: as §1
# [22] = system: Streptococcus pyogenes; test: Antibacterial activity against Streptococcus pyogenes ATCC 19615 after 18 hrs; type: functional; details: ATCC 19615, 18 h; how it was run: as §2
# [23] = system: Bacillus cereus; test: Antibacterial activity against Bacillus cereus ATCC 14579 after 18 hrs; type: functional; details: ATCC 14579, 18 h; how it was run: as §1
# [24] = system: Staphylococcus aureus; test: Antibacterial activity against Staphylococcus aureus ATCC 29213 after 18 hrs; type: functional; details: ATCC 29213, 18 h; how it was run: as §1
# [25] = system: Aeromonas hydrophila; test: Antibacterial activity against Aeromonas hydrophila OCC 778 after 18 hrs; type: functional; details: OCC 778, 18 h; how it was run: as §1
# [26] = system: Enterococcus faecalis; test: Antibacterial activity against Enterococcus faecalis ATCC 33186 after 18 hrs; type: functional; details: ATCC 33186, 18 h; how it was run: as §1
# [27] = system: Enterococcus faecium; test: Antibacterial activity against Enterococcus faecium ATCC 19434 after 18 hrs; type: functional; details: ATCC 19434, 18 h; how it was run: as §1
# [28] = Antibacterial activity against Salmonella enterica subspecies enterica serotype Dublin OCC 627 after 18 hrs; type: functional, Salmonella enterica subsp. enterica serovar Dublin; details: OCC 627, 18 h; how it was run: as §1
# [29] = system: Streptococcus agalactiae; test: Antibacterial activity against Streptococcus agalactiae OCC 182 after 18 hrs; type: functional; details: OCC 182, 18 h; how it was run: as §2
compound,measurement,setting,value
OC[C@H]1O[C@@H](Oc2cc(Cl)ccc2Oc2ccc(Cl)cc2Cl)[C@H](O)[C@@H](O)[C@H]1O,MIC,[1],0.5 µg/mL
same,MIC,[2],0.5 to 32 µg/mL
same,MIC,[3],8 µg/mL
same,MIC,[4],0.5 µg/mL
same,MIC,[5],0.5 µg/mL
same,MIC,[6],0.5 to 32 µg/mL
same,MIC,[7],0.5 µg/mL
same,MIC,[8],128 µg/mL
same,MIC,[9],4 µg/mL
same,MIC,[10],0.5 to 32 µg/mL
same,MIC,[11],0.5 to 32 µg/mL
same,MIC,[12],0.5 µg/mL
same,MIC,[13],0.5 µg/mL
same,MIC,[14],128 µg/mL
same,MIC,[15],2 to 16 µg/mL
same,MIC,[16],2 to 16 µg/mL
same,MIC,[17],0.5 to 32 µg/mL
same,MIC,[18],2 µg/mL
same,MIC,[19],8 µg/mL
same,MIC,[20],2 to 16 µg/mL
same,MIC,[21],0.5 µg/mL
same,MIC,[22],128 µg/mL
same,MIC,[23],256 µg/mL
same,MIC,[24],0.5 µg/mL
same,MIC,[25],256 µg/mL
same,MIC,[26],128 µg/mL
same,MIC,[27],> 256 µg/mL
same,MIC,[28],2 to 16 µg/mL
same,MIC,[29],256 µg/mL

# — ChEMBL document CHEMBL4325893, “Synthesis and antibacterial profiles of targeted triclosan derivatives” (2019)
